The test system of data set [1] is Hepatitis B virus. Nature of the data set: Antiviral activity against Hepatitis B virus infected in human MS-G2 cells assessed as inhibition of surface antigen secretion at 10 ug/ml after 3 days by ELISA. Format: functional. Also noted: scale not given: the % may be the effect or the level left. The procedure, abridged: (§1)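 MS-G2 cells (HepG2 transfected with two copies of HBV genome, secreting virus) grown in RPMI-1640 with 10% fetal calf serum at 37 °C, 5% CO2. Seeded 3 × 10^5 cells/well, attached overnight, then given compound in DMSO (1, 5, 10, 20 μg/mL; DMSO ≤2.5 μL/mL; DMSO-only control). Media collected at 3 days. HBsAg and HBeAg measured by ELISA at 490 nm. % inhibition taken relative to control.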
A general note: An ELISA detects its analyte on a solid surface through an enzyme-linked reagent.

Data set [2] can be described thus: Cytotoxicity against human MS-G2 cells at 20 ug/ml by AST method. The format is cell-based. The procedure, abridged:
(§2)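 Cell damage in compound-treated MS-G2 cultures was measured by aspartate transaminase (AST) kit. AST above 25 IU/L was taken as indicating cell damage or lysis.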

Data set [3] relates to Hepatitis B virus. In words: Antiviral activity against Hepatitis B virus infected in human MS-G2 cells assessed as inhibition of early antigen secretion at 10 ug/ml after 3 days by ELISA. More on the design: scale not given: the % may be the effect or the level left. Format: functional. The procedure, abridged:
as §1

In data set [4] the test system is Hepatitis B virus. Nature of the data set: Antiviral activity against Hepatitis B virus infected in human MS-G2 cells assessed as inhibition of early antigen secretion at 20 ug/ml after 3 days by ELISA. The format is functional. In short, it runs like this: as §1
The nature of data set [5]: Cytotoxicity against human MS-G2 cells at 10 ug/ml by AST method. Format: cell-based. In short, it runs like this:
as §2

Data set [6] relates to Human immunodeficiency virus. Nature of the data set: Antiviral activity against HIV replication in human H9 lymphocytes. The format is functional, organism-based.
The test system of data set [7] is Hepatitis B virus. In words: Antiviral activity against Hepatitis B virus infected in human MS-G2 cells assessed as inhibition of surface antigen secretion at 20 ug/ml after 3 days by ELISA. Format: functional. The procedure, abridged:
as §1

The test system of a further data set is H9. Nature of the data set: Cytotoxicity against human H9 cells. The format is cell-based.

Converted amounts (≈) assume the structure as drawn. The source made the active and inactive calls. The calls are words filed in the database; no cut-off is given here. Some results are limits rather than exact numbers.

The term IC50 denotes the concentration needed to halve the response being measured.

For the compound `CC=C(C)C(=O)O[C@@H]1c2cc3c(c(O)c2-c2c(cc(OC)c(OC)c2OC)C[C@@H](C)[C@H]1C)OCO3`, the Activity was less than 25% with Hepatitis B virus [1]; 47.8 IU/L in data set [2]; 25.8% in the data set with Hepatitis B virus [3]; “Toxic” in the data set with Hepatitis B virus [4]; 16.8 IU/L in data set [5]; “Toxic” in the data set on Hepatitis B virus [7]. In addition, the result in data set [6] was inactive.
Regarding `COC1=C(OC)C(=O)[C@]23COc4c5c(cc(c42)[C@H](OC(=O)/C=C/c2ccccc2)[C@H](C)[C@H](C)CC3=C1)OCO5` [SCHIARISANRIN D], the Activity is less than 25% with Hepatitis B virus [1]; 22 IU/L in data set [2]; 27% in the data set with Hepatitis B virus [3]; 42.9% with Hepatitis B virus [4]; 20.1 IU/L in data set [5]; less than 25% in the data set with Hepatitis B virus [7].
Regarding `CCC(C)C(=O)O[C@@H]1c2cc3c(c(O)c2-c2c(cc(OC)c(OC)c2OC)C[C@@H](C)[C@H]1C)OCO3` (stereo partly specified) [SCHIZARIN B], the Activity in the data set on Hepatitis B virus [1] was 42.6%; in data set [2], 15.5 IU/L; in the data set with Hepatitis B virus [3], 40.7%; with Hepatitis B virus [4] it was 42.1%; in data set [5] it was 17.6 IU/L; in the data set on Hepatitis B virus [7], 54.9%. Besides, in data set [6], the outcome was inactive.
Regarding `CCCCCC(=O)O[C@@H]1c2cc3c(c(O)c2-c2c(cc(OC)c(OC)c2OC)C[C@@H](C)[C@H]1C)OCO3` [SCHIZARIN C], the Activity was less than 25% with Hepatitis B virus [1]; 35.9 IU/L in data set [2]; less than 25% in the data set on Hepatitis B virus [3]; “Toxic” in the data set with Hepatitis B virus [4]; 16 IU/L in data set [5]; “Toxic” in the data set with Hepatitis B virus [7]. Moreover, the result in data set [6] was inactive.
For `COc1cc2c(c(OC)c1OC)-c1c(cc3c(c1O)OCO3)[C@@H](OC(=O)c1ccccc1)[C@H](C)[C@H](C)C2` [SCHIZARIN E], the Activity is less than 25% in the data set with Hepatitis B virus [1]; 44.3 IU/L in data set [2]; 31.8% in the data set with Hepatitis B virus [3]; “Toxic” in the data set with Hepatitis B virus [4]; 20.2 IU/L in data set [5]; “Toxic” in the data set on Hepatitis B virus [7]. The IC50 in the data set with H9 was 2.08 µg/mL (≈ 4.11 µM). Also, the result in data set [6] was inactive.
`CCC(C)C(=O)O[C@H]1c2cc3c(c4c2C(C(=O)C(=O)OC)(CO4)/C(=C\C(=O)OC)C[C@@H](C)[C@H]1C)OCO3` (stereo partly specified) [TAIWANSCHIRIN A]: the Activity with Hepatitis B virus [1] is recorded as less than 25%; in data set [2], 14.8 IU/L; in the data set on Hepatitis B virus [3], less than 25%; in the data set with Hepatitis B virus [4], 43%; in data set [5], 14.1 IU/L; in the data set with Hepatitis B virus [7], less than 25%.

Values taken from ChEMBL document CHEMBL1150814, “Schizanrins [corrected] B, C, D, and E, four new lignans from Kadsura matsudai and their antihepatitis activities” (J Nat Prod, 2001).
